Measured values: article PMC6880868 (Cancer cell, 2019)

Legend:
[1] = target: T1, STAT3 (Homo sapiens, UniProt P40763); test: Pharmacodynamics: STAT3 protein in xenograft tumors; assay type: in vivo, NOD/SCID mice bearing human xenograft tumors
Target sequence in this assay (P40763 whole entry): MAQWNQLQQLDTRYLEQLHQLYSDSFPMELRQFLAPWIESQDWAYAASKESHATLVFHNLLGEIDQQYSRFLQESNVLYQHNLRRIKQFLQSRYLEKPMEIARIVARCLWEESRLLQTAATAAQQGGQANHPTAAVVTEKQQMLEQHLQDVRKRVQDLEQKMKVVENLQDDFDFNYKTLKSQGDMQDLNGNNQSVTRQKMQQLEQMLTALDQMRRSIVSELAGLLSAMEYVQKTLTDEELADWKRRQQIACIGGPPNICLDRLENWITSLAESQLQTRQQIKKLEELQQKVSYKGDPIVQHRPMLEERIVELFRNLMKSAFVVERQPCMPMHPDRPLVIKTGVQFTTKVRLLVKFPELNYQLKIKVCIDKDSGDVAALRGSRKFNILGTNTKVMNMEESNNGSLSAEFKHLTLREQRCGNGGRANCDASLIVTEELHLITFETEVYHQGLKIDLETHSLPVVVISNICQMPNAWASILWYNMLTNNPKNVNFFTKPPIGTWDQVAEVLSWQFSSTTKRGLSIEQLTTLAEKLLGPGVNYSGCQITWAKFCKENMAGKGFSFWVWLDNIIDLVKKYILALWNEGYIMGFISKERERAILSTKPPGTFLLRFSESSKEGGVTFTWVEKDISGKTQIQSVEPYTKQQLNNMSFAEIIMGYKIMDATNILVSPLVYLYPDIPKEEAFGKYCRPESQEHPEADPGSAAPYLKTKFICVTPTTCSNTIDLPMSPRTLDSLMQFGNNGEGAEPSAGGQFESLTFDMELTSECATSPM

[2] = test system: MOLM-16 and SU-DHL-1 cell lines; test: Cell cycle analysis by flow cytometry; assay type: cell-based, human; details: 1 μM, 48 hr
Outline: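 After treatment, cells were washed twice in cold PBS and fixed overnight in 50% ethanol. They were stained 1 hr at 4°C with PI (50 μg/ml) plus DNase-free RNase A (0.2 μg/ml), then analysed by flow cytometry.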

[3] = target: STAT1 (Homo sapiens, UniProt P42224); test: Bio-Layer Interferometry binding, STAT1
Outline: (§1)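 Purified recombinant human STAT proteins were biotinylated, then direct binding of the test compound was measured by Bio-Layer Interferometry to give Kd.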

[4] = target: T1, STAT3; test: Bio-Layer Interferometry binding, STAT3
Outline: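 Recombinant human STAT3 was biotinylated and binding measured by Bio-Layer Interferometry for Kd. Selectivity was taken from Kd values against other STATs.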
Target sequence in this assay (P40763 127-688): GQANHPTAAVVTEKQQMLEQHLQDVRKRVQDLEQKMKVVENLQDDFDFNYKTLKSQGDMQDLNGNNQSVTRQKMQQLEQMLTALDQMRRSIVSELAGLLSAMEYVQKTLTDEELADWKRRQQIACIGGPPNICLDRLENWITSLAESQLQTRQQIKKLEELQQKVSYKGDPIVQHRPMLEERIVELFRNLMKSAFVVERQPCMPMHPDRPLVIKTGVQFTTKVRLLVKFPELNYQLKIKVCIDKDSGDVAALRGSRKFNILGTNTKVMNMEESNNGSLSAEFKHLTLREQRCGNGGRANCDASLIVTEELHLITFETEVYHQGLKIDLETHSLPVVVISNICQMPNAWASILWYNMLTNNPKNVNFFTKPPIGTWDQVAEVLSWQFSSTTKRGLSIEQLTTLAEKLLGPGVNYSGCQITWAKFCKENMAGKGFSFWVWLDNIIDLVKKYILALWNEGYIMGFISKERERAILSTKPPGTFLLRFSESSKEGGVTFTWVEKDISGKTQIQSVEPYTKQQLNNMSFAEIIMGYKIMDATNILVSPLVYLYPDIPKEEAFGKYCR

[5] = target: T1, STAT3; test: Fluorescence polarization; assay type: binding
Outline: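 Competitive fluorescence polarisation assay. Recombinant STAT3 (25 nM) was premixed 5 min with 2.5 nM 5-FAM-labelled STAT3 SH2-domain ligand. The mix was added to serially diluted test compound and read after 1 hr at room temperature. Buffer: 50 mM NaCl, 10 mM HEPES pH 7.5, 1 mM EDTA, 0.01% Triton X-100, 2 mM DTT. IC50 came from nonlinear regression and was converted to Ki.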
Target sequence in this assay (P40763 127-688): as above

[6] = target: STAT4 (Homo sapiens, UniProt Q14765); test: Bio-Layer Interferometry binding, STAT4
Outline: as §1

[7] = target: T1, STAT3; test: STAT3 protein degradation in human cells; assay type: cell-based
Outline: (§2)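 Treated cells were lysed in cell lysis buffer, resolved by SDS-PAGE, transferred to PVDF and probed by immunoblotting.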
Target sequence in this assay (P40763 whole entry): as the sequence (P40763 whole entry) above

[8] = test system: mitochondrial STAT3; complex I and II; test: Mitochondrial STAT3 and OXPHOS complex I/II enzyme activity; assay type: cell-based; details: 24 hours
[9] = target: STAT2 (Homo sapiens, UniProt P52630); test: Bio-Layer Interferometry binding, STAT2
Outline: as §1

[10] = test system: SU-DHL-1 and SUP-M2 cells; test: Annexin V apoptosis assay; assay type: cell-based, human; details: 48 hr
Outline: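 Cells collected at the end of treatment, washed in cold PBS, stained with an Annexin V-FLUOS kit per the maker's protocol, and analysed by flow cytometry.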

[11] = Pharmacokinetics in tumor-bearing mice; assay type: in vivo, NOD/SCID female mice; details: single i.v. dose 25 mg/kg; 1, 3 and 6 hr
Outline: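 In NOD/SCID female mice with subcutaneous MOLM-16 xenografts, mice were dosed i.v. Blood and tissues were collected at the indicated times, and drug levels were measured by a pharmacokinetics core.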

[12] = target: STAT6 (Homo sapiens, UniProt P42226); test: Bio-Layer Interferometry binding, STAT6
Outline: as §1

[13] = test system: MOLM-16; test: 4-day CellTiter Glo cell viability assay, MOLM-16; assay type: cell-based; details: Homo sapiens, MOLM16, 96 h, read-out: IC50, growth inhibition
[14] = test system: MOLM-16 cells; test: RNA-seq analysis, MOLM-16; assay type: cell-based, human
[15] = test system: transcriptional activities of STAT1 or STAT5A/B; test: STAT1 and STAT5 dependent reporter cell lines; assay type: cell-based; details: STAT-dependent reporter cell lines
Outline: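 Reporter cells (1000–2000) were seeded in duplicate plates, one for luciferase and one for CellTiter-Glo viability. Test compound was added 4–6 hr later, and cells were cultured 24 or 48 hr. Firefly and Renilla luciferase were read, and signals were normalised to cell number from the viability plate.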

[16] = test system: DNA binding activities of STAT1, STAT5A or STAT5B; test: STAT1, STAT5A, STAT5B DNA binding activity assay; assay type: cell-based, human; details: MOLM-16
Outline: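 Nuclear extraction: cells were swelled 15 min on ice in hypotonic HEPES pH 7.9/10 mM KCl buffer with DTT and phosphatase/protease inhibitors. NP-40 was added (0.5% final), and nuclei were extracted 15 min at 4°C in 0.4 M NaCl HEPES buffer, then cleared at 5,000 × g. ELISA: 5 μg extract was bound 1 hr at room temperature in TransAM STAT ELISA wells. Wells then received STAT antibody (1:1000, 1 hr), HRP secondary (1 hr) and colour development.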

[17] = test system: IKZF1, IKZF3, CK1α, GSPT1; test: Immunoblotting of CRBN neo-substrates; assay type: cell-based, human; details: 24 hr; SD-36 0.5 μM, lenalidomide 1 μM
[18] = test system: SU-DHL-1; test: RNA-seq analysis, SU-DHL-1; assay type: cell-based, human; details: SU-DHL-1, 24 hr
[19] = target: STAT3 protein (Mus musculus, UniProt P42227); test: STAT3 degradation in murine cells; assay type: cell-based
[20] = test system: MOLM-16 tumors; test: MOLM-16 xenograft efficacy; assay type: in vivo, NOD/SCID female mice
Outline: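 NOD/SCID female mice were injected subcutaneously in 5 mg/ml Matrigel with MOLM-16 (3 × 10^6), SU-DHL-1 (1 × 10^7) or SUP-M2 (1 × 10^7) cells. At about 150 mm3, mice were size-matched and randomised. Test compound or vehicle (10% PEG400 + 90% PBS) was given on the indicated schedules. Tumours were measured 2–3 times weekly, with volume = length×width²/2. TGI was calculated from group medians.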

[21] = target: STAT5A (Homo sapiens, UniProt P42229); test: Bio-Layer Interferometry binding, STAT5A
Outline: as §1

[22] = test system: STAT1, STAT4 and other STATs; test: Degradation of other STAT proteins in cells; assay type: cell-based, human
Outline: as §2

[23] = 100 mg/kg weekly or 50 mg/kg twice weekly for 4 weeks

STAT1, sequence (P42224 132-713): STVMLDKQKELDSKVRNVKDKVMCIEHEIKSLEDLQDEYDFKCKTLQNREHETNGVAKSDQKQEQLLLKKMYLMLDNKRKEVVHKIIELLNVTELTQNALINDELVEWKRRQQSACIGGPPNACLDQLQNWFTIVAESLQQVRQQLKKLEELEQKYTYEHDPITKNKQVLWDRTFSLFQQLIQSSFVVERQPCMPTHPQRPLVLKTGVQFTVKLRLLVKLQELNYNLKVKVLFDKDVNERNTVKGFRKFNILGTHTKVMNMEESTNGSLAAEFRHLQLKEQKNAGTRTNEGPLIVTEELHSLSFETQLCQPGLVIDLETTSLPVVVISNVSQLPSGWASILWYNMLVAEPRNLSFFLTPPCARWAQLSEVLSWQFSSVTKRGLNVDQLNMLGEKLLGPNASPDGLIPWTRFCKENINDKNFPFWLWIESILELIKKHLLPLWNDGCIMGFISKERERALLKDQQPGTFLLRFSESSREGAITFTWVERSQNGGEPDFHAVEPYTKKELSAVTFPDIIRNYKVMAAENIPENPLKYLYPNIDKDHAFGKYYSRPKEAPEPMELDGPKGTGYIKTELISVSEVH
STAT5A, sequence (P42229 136-705): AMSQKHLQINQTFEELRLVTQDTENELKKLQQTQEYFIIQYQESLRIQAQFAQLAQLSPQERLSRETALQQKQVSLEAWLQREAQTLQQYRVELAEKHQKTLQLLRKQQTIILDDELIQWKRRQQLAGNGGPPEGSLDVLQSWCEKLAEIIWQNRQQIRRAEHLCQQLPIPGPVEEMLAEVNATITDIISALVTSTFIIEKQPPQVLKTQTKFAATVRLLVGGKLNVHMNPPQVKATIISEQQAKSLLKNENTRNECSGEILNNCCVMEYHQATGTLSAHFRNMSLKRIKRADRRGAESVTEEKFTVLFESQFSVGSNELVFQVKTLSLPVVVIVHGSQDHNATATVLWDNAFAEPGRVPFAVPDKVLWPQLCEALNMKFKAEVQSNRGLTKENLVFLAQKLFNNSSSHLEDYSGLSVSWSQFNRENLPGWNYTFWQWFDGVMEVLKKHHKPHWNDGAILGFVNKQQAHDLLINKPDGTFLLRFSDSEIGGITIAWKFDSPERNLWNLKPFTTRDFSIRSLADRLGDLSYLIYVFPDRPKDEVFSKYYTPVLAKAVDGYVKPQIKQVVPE
STAT6, sequence (P42226 113-658): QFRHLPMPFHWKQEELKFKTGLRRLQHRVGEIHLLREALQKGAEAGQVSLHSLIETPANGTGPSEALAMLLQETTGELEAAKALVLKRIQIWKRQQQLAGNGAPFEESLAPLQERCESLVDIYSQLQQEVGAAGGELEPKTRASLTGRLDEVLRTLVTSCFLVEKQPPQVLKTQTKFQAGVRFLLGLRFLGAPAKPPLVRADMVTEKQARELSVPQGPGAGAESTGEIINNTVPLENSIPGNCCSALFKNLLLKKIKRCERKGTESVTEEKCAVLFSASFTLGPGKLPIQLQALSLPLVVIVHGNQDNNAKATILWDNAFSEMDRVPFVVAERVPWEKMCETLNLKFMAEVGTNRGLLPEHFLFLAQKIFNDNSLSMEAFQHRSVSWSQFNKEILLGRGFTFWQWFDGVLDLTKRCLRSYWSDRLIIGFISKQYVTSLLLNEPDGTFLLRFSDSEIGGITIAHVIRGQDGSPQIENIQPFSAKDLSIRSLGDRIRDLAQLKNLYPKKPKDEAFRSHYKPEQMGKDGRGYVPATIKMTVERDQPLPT
STAT2, sequence (P52630 138-702): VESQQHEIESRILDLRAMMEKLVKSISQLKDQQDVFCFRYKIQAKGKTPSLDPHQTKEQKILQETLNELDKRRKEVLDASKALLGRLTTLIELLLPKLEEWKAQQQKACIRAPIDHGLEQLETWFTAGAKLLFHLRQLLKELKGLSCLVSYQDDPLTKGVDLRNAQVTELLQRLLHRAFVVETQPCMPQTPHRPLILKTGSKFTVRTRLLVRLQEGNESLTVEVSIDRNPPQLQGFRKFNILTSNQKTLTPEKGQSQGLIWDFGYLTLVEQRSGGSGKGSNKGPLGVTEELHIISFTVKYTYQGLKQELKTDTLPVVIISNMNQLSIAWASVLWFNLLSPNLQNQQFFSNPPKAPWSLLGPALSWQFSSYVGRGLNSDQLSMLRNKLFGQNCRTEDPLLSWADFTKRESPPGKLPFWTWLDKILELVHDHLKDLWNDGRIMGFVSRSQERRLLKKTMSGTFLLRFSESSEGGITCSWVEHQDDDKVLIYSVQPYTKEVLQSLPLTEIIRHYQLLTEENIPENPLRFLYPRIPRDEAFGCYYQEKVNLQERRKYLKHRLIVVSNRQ
STAT3 protein, sequence (P42227 whole entry): as the sequence (P40763 whole entry) above, with E760D counted along it
STAT4, sequence (Q14765 133-705): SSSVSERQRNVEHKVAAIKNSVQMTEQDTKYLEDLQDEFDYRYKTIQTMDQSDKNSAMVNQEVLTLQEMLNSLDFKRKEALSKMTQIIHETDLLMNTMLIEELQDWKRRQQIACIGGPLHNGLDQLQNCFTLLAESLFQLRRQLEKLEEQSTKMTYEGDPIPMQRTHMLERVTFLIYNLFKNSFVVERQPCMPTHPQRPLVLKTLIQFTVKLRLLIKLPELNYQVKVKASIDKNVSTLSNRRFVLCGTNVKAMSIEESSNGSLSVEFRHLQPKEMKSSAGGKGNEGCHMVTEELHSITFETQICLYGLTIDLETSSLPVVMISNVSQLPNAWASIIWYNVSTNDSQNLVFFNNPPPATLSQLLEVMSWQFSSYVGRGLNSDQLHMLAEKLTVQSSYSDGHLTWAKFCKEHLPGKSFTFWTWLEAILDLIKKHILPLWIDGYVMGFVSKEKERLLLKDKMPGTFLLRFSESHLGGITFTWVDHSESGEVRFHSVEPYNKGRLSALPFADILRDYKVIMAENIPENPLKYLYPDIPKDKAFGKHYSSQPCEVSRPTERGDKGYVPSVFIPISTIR

**Q.** Which “STAT3 protein level in MOLM-16 tumors, of controls” value ([1]; 4 days after a single dose) does the source give for `NC(=O)CC[C@H](NC(=O)[C@@H]1CC[C@@H]2CCN(C(=O)CCCCCC#Cc3cccc4c3CN(C3CCC(=O)NC3=O)C4=O)C[C@H](NC(=O)c3cc4cc(C(F)(F)P(=O)(O)O)ccc4[nH]3)C(=O)N21)C(=O)NC(c1ccccc1)c1ccccc1` (stereo partly drawn) [SD-36, ((2-(((5S,8S,10aR)-8-(((S)-5-amino-1-(benzhydrylamino)-1,5-dioxopentan-2-yl)carbamoyl)-3-(8-(2-(2,6-dioxopiperidin-3-yl)-1-oxoisoindolin-4-yl)oct-7-ynoyl)-6-oxodecahydropyrrolo[1,2-a][1,5]diazocin-5-yl)carbamoyl)-1H-indol-5-yl)difluoromethyl)phosphonic acid] here?
**A.** < 50%

**Q.** And the “depletion of STAT3 protein in MOLM-16 and SU-DHL-1 tumors” value ([1]; single dose, 6 hr)?
**A.** near-complete depletion

**Q.** And the “persistence of near-complete STAT3 depletion” value ([1]; single dose, MOLM-16 and SU-DHL-1 tumors)?
**A.** > 24 h

**Q.** What about the “duration of reduced STAT3 protein level” value ([1]; single i.v. dose) of the same compound?
**A.** > 4 days

**Q.** What about the “STAT3 protein depleted in MOLM-16 tumors” value ([1]; single i.v. dose 25 mg/kg, 1 hr) of the same compound?
**A.** > 80%

**Q.** And the cell cycle effect [2]?
**A.** profound G1 arrest

**Q.** What about the Kd [3] of the same compound?
**A.** 1 to 2 µM

**Q.** And the Kd [4]?
**A.** ~0.05 µM

**Q.** What about the “binding selectivity for STAT3 over STAT1 and STAT4” value ([4]; BLI Kd) of the same compound?
**A.** approximately 20 fold

**Q.** And the Ki [5]?
**A.** 0.011 µM

**Q.** And the Kd [6]?
**A.** 1 to 2 µM

**Q.** What about the STAT3 protein depleted ([7]; DEL, 250 nM, 7 hr) of the same compound?
**A.** > 50%

**Q.** And the STAT3 protein depleted ([7]; KI-JK, 250 nM, 7 hr)?
**A.** > 50%

**Q.** What about the “levels of activated pSTAT3 (Y705)” value ([7]; MOLM-16, 0.25 μM) of the same compound?
**A.** effectively reduced

**Q.** And the STAT3 protein depleted ([7]; MOLM-16, 250 nM, 4 hr)?
**A.** > 90%

**Q.** And the “cellular STAT3 protein in SD-36 insensitive cell lines” value ([7]; SD-36 insensitive cell lines)?
**A.** effectively depleted

**Q.** And the STAT3 protein depleted ([7]; SU-DHL-1, 250 nM, 7 hr)?
**A.** > 50%

**Q.** What about the hook effect ([7]; concentrations as high as 10 μM, all cell lines tested) of the same compound?
**A.** not observed

**Q.** And the “levels of STAT3 protein in PBMCs” value ([7]; human PBMCs, 24 hr)?
**A.** potently and effectively reduced

**Q.** What about the “effect on complex I and II activity” value [8] of the same compound?
**A.** did not have a substantial effect

**Q.** What about the “mitochondrial STAT3” value [8] of the same compound?
**A.** effectively depleted

**Q.** And the Kd [9]?
**A.** ~5 µM

**Q.** And the apoptosis [10]?
**A.** strong apoptotic cell death

**Q.** And the “drug exposure in plasma, tumor tissues and several organs” value [11]?
**A.** good drug exposure

**Q.** What about the Kd [12] of the same compound?
**A.** > 10 µM

**Q.** And the IC50 [13]?
**A.** 0.035 µM

**Q.** What about the “genes down-regulated by ≥2-fold (p≤0.05)” value ([14]; MOLM-16, 1 μM, 8 hr) of the same compound?
**A.** 125 genes

**Q.** What about the “genes up-regulated by ≥2-fold (p≤0.05)” value ([14]; MOLM-16, 1 μM, 8 hr) of the same compound?
**A.** 34 genes

**Q.** What about the “genes down-regulated ≥2-fold (p≤0.05)” value ([14]; MOLM-16, 24 hr) of the same compound?
**A.** 301 genes

**Q.** What about the “genes up- or down-regulated ≥2-fold (p≤0.05), total” value ([14]; MOLM-16, 24 hr) of the same compound?
**A.** 348 genes

**Q.** What about the “genes up-regulated ≥2-fold (p≤0.05)” value ([14]; MOLM-16, 24 hr) of the same compound?
**A.** 47 genes

**Q.** And the “transcriptional activities of STAT1 or STAT5A/B” value [15]?
**A.** minimal effect

**Q.** What about the “DNA binding activities of STAT1, STAT5A or STAT5B” value [16] of the same compound?
**A.** no significant effect

**Q.** And the “levels of IKZF1, IKZF3 and CK1α” value [17]?
**A.** very modest effect

**Q.** And the “protein levels of GSPT1” value [17]?
**A.** not affected

**Q.** And the “genes down-regulated by ≥2-fold (p≤0.05)” value [18]?
**A.** 701 genes

**Q.** And the “genes up-regulated by ≥2-fold (p≤0.05)” value [18]?
**A.** 726 genes

**Q.** And the “STAT3 protein degradation in murine cells” value [19]?
**A.** efficiently degraded

**Q.** And the “persistence of regression after cessation of treatment” value [20, 23]?
**A.** at least 2 weeks

**Q.** What about the tumor response [20, 23] of the same compound?
**A.** complete tumor regression

**Q.** And the tumor growth ([20]; 25 and 50 mg/kg weekly for 4 weeks)?
**A.** effectively inhibited tumor growth

**Q.** What about the Kd [21] of the same compound?
**A.** ~5 µM

**Q.** What about the “effect on other STATs” value ([22]; MOLM-16 and SU-DHL-1 cells) of the same compound?
**A.** without effect on other STATs

**Q.** What about the “degradation of STAT1, STAT4 and other STATs” value ([22]; human PBMCs, 24 hr) of the same compound?
**A.** failed to degrade
